M5 ag = CHRM5 agonism in calcium assay; P08912; AID 624037; activation, % at 3 µM; 360,000 compounds, 0.19% hits; CHO-K1 hM5 cells, Fluo-8 calcium fluorescence; 0% DMSO wells, 100% maximal acetylcholine response;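 active = activation above the run's mean over test compounds plus 3 SD, cut at about 23% in these data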;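 also: signal is peak over basal fluorescence ratio across the kinetic read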
Target sequence (P08912 whole entry, looked up): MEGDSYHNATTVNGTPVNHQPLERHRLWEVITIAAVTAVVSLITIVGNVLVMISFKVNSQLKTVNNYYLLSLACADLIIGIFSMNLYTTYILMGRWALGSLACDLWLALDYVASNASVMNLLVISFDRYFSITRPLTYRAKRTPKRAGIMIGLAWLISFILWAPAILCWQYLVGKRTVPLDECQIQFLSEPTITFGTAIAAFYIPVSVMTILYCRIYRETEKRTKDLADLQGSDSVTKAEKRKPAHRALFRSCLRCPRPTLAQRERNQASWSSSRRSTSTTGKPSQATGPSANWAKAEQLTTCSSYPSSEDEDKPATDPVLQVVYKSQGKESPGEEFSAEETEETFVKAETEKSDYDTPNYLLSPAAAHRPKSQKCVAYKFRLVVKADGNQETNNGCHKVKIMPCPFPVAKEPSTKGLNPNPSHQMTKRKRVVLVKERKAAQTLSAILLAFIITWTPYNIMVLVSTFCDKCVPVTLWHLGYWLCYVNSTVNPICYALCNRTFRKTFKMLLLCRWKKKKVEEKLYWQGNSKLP
CHRM5 PAM = positive allosteric modulators of human muscarinic M5 receptor; activation, % at 3 µM; AID 624038; CHO-K1 hM5, Fluo-8 calcium, ACh EC20 PAM; 0% = ACh EC20, 100% = ACh EC100; P08912; 360,000 compounds, 0.3% hits;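 active = activation above the run cutoff, the mean activation of all test compounds plus 3 SD, cut at about 18% in these data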
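Replicates: One well per compound, no replicates | System: Human M5 receptor in CHO-K1 cells | Benchmarks: Low control EC20 acetylcholine (0%), high control EC100 acetylcholine (100%) | Probe or stimulus: Acetylcholine, EC20 level | Times: Fluo-8 loading 80 min at 37 °C plus 30 min room temperature | Signal: Intracellular calcium via Fluo-8 fluorescence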
CHRM4 antagonist = blocks acetylcholine activation of human M4 receptor; 360,000 compounds, 0.73% hits; CHO-hM4 cells, ACh EC80, Fluo-8 calcium fluorescence; inhibition, % at 3 µM; P08173;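 active = inhibition above its plate's cutoff, the mean inhibition of sample wells plus 3 SD, cut at about 27% in these data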;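 also: 0% = acetylcholine EC80 with DMSO and 100% = DMSO without agonist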
M4 PAM = positive allosteric modulators of human muscarinic M4 receptor | activation, % at 3 µM | P08173 | AID 624126 | CHO-K1 hM4/Gqi5, Fluo-8 calcium fluorescence, ACh EC20; 0% = ACh EC20, 100% = maximal ACh | 360,000 compounds, 0.4% hits;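 active = activation above its plate's cutoff, the mean activation of sample wells plus 3 SD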
M4 ag = CHRM4 agonism in calcium assay. P08173. CHO-K1 hM4/Gqi5, Fluo-8 calcium fluorescence; vehicle 0%, full acetylcholine response 100%. activation, % at 3 µM. 360,000 compounds, 0.14% hits. AID 624127;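 active = activation above the run mean over all test wells plus 3 SD, cut at about 32% in these data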;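 also: peak over basal fluorescence ratio per well then scaled between controls; 0% = DMSO wells and 100% = acetylcholine at EC100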
CHRM5 antagonist = blocks acetylcholine activation of human M5 receptor; P08912; CHO-hM5 cells, Fluo-8 calcium fluorescence, ACh EC80; inhibition, % at 3 µM; 360,000 compounds, 0.59% hits;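 active = inhibition above a per-plate cutoff, the mean of that plate's test compounds plus 3 SD, cut at about 27% in these data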;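 also: 0% = acetylcholine EC80 with DMSO and 100% = DMSO without agonist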
* marks the source's active call; other numbers are inactive results. The list is not random: actives were taken first. Their share in the collection is about 1.9%.

SMILES	M5 ag	CHRM5 PAM	CHRM4 antagonist	M4 PAM	M4 ag	CHRM5 antagonist
O=C(Nc1nnc([C@@H]2C[C@H](O)[C@@H](CO)O2)s1)Nc1cccc(Cl)c1Cl	0	-1	4	1	1	5
O=C(O)c1ccc(NC2=C/C(=N/S(=O)(=O)c3cccs3)c3ccccc3C2=O)cc1	1	2	-1	3	4	4
CCCNC(=O)C1(C)CCCN(C(=O)c2ccc3snnc3c2)C1 (stereo not given)	2	1	7	0	1	-1
O=[N+]([O-])c1ccc(CN2CCC(Cc3ccccc3)CC2)cc1	-8	-8	8	-14	-2	5
[O-][n+]1cc(Cl)cc(Cl)c1	1	1	-2	3	0	-8
CCOc1ccc(-c2cncc3nccn23)cc1	-1	-4	10	-5	-1	7
CC(C)(C)c1nnc(NC(=O)Nc2ccc(Cl)cc2)s1	3	-5	-1	-8	1	14
COc1cccc(NC(=O)Cn2c(CCC(=O)O)ccc2-c2cccs2)c1	5	19*	-3	9	1	-12
O=C(c1ccncc1)c1ccc(Br)cc1	2	0	9	35*	0	-7
CC(=O)c1ccc(-c2cnc3c(NC=O)cc(-c4cnn(C)c4)cn23)cc1	1	2	-1	7	1	5
O=C(CCc1ccccc1)N1CCN(c2ccc([N+](=O)[O-])cc2)CC1	1	-4	-1	29*	10	2
CC1CCN(S(=O)(=O)c2ccc3c(c2)C(Cl)(Cl)C(=O)N3)CC1	0	2	-15	-3	3	4
CCc1nc2ccc(C(=O)Nc3cccc(NS(C)(=O)=O)c3)cn2c1N(C)CCCc1ccccc1	-2	-8	54*	-13	7	3
COc1ccc(NS(=O)(=O)c2ccc(C(=O)N(C)Cc3cccs3)cc2)cc1	26*	-17	-2	1	17	8
Cn1c(SCc2ccccc2)nc2ccsc2c1=O	3	-21	14	-15	15	30*
Cn1c(=O)c2[nH]c(-c3cccnc3)nc2n(C)c1=O	-3	0	-9	31*	1	-13
CC(C)NC(=O)C1(C)CSCC(=O)N1Cc1cccc(F)c1 (stereo not given)	0	10	-15	16	1	-10
Cc1cc2cc(CNC(=S)NC3CCCCC3)ccc2[nH]1	1	-2	-9	11	2	6
CO[C@@H]1CN(C)C(=O)c2ccc(NC(=O)c3ccccc3F)cc2OC[C@@H](C)N(CC2CCOCC2)C[C@@H]1C	-1	-5	-13	13	3	-1
CCC1CCCCN1CCCNC(=O)CNC(=O)c1nn(-c2ccc(OC)c(Cl)c2)c(=O)c2ccccc12 (stereo not given)	-7	-2	37*	-18	3	10
O=C(CNS(=O)(=O)c1ccc(F)cc1)N1CCN(c2ccccc2)CC1	2	-4	27*	2	2	6
Cc1ccc(NC(=S)NC2CCSc3ccccc32)cc1 (stereo not given)	-5	-18	75*	-21	10	49*
CC(C)(C)OC(=O)NCCCCCNC(=O)c1ncn2c1c(=O)[nH]c1ccccc12	0	-2	4	2	2	-12
CCOC(=O)c1c(NC(=S)NC(C)=O)sc(C)c1C	-4	18*	-8	32*	1	-6
COc1ccc(N(CC(=O)Nc2ccccc2OC)S(=O)(=O)c2ccc(NC(C)=O)cc2)cc1	-6	-11	3	-9	12	32*
SMILES	M5 ag	CHRM5 PAM	CHRM4 antagonist	M4 PAM	M4 ag	CHRM5 antagonist
CCCCCCCCN1C(=O)[C@H](CC(=O)NCC2CCCCC2)C[C@@]2(C(=O)OCC)CCC=C12	-4	-1	-10	1	-1	-5
CC(C)CCN1CC(C(=O)NCc2ccc(F)cc2)CC1=O (stereo not given)	-2	-3	1	-2	0	10
CCOC(=O)C1CCCN(c2nc3ccccc3nc2C(C#N)C(=O)OC(C)C)C1 (stereo not given)	2	4	0	21*	2	-1
O=C(NCc1ccccc1)C(c1ccc(-c2ccccc2)cc1)N1CCN(CCN2CCOCC2)CC1 (stereo not given)	-6	-10	-10	-6	8	7
CSc1ccc(CCNC(=O)Cn2ncc3c([nH]c4ccccc43)c2=O)cc1	-4	-3	16	15*	2	19
O=C(NCCc1ccccn1)c1ccc(OC2CCN(Cc3ccccn3)CC2)cc1	-4	2	1	-1	1	-2
CCOc1cc(S(=O)(=O)NCc2ccncc2)ccc1Cl	5	-15	36*	-16	23	60*
COc1cc(/C=C2/NC(=O)NC2=O)cc(Br)c1OCc1ccc(C(=O)O)cc1	-1	-1	-1	13	1	8
Cc1ccnc(N/C=C(\C#N)c2nc(-c3cccc(Br)c3)cs2)c1	53*	-14	31*	-12	135*	21
CC(O)(C#CCN1CCCCC1)c1ccccc1 (stereo not given)	-7	-13	10	-11	1	7
Cc1cc(C)nc(/N=C(\N)Nc2ccc(-c3ccccc3)cc2)n1	28*	-18	29*	-29	68*	14
Cc1ccc(NC(=S)NNC(=O)c2cccc([N+](=O)[O-])c2)cc1Cl	5	-26	-13	-19	13	28*
O=C(CN1CCN(c2ccccc2)CC1)Nc1ccc2c(c1)CCC2	-3	0	-6	21*	1	-5
CCn1c(SCC(=O)Nc2nccs2)nnc1C1CC1	-2	4	-2	25*	0	-3
Cc1ccc(Sc2c([N+](=O)[O-])c(C)nn2C)cc1	-20	-33	63*	-63	0	28*
Cc1ccsc1C(=O)N1CCN(S(=O)(=O)c2cccs2)CC1	-5	0	-4	0	2	6
NC1=NC(=O)C(Cc2ccc(F)cc2)S1 (stereo not given)	1	2	-6	3	1	-1
CN(Cc1ccccc1O)CC1CCCN(CCc2ccc(Cl)cc2)C1 (stereo not given)	-22	-28	37*	-14	3	6
COc1ccc(-c2c(-c3ccc(O)cc3O)n[nH]c2C(F)(F)F)cc1	2	12	21	5	4	-12
O=C(CSc1ccc2ccccc2n1)NCCC1=CCCCC1	-8	-13	-12	-6	-2	30*

High-throughput results from PubChem.
